Laboratory results as given in ChEMBL document CHEMBL1781980, “Structure-activity relationship studies to probe the phosphoprotein binding site on the carboxy terminal domains of the breast cancer susceptibility gene 1” (J Med Chem, 2011).
The source made the active and inactive calls. No cut-off for these calls is given here. Non-standard residues stand in square brackets, D forms with d. Residues, ends and D or L forms follow the SMILES beside them. pS = N[C@@H](COP(=O)(O)O)C(=O)O

How the values were obtained:
[1] = target: T1, Breast cancer type 1 susceptibility protein (Homo sapiens, UniProt P38398); experiment: Binding affinity to BRCA1 by isothermal titration calorimetric assay
Summary of the method: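 Direct ITC titration at 25°C. Protein dialyzed three times (2 h each) into 50mM KH2PO4 pH = 7.2; final dialysate used for reference cell and to dissolve peptides. Peptides (100 – 400 μM) in syringe, protein (10 – 20 μM) in cell; 3 μL first injection then 29 × 10 μL every 3 minutes, stirred at 307 rpm. Peptide-into-buffer dilution curves collected; Kd and ΔG, ΔH, ΔS derived.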

[2] = target: T1, Breast cancer type 1 susceptibility protein; experiment: Inhibition of BRCA1 by fluorescence polarization assay
Summary of the method: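 Competitive fluorescence polarization assay. Peptides titrated into a mixture of BRCT protein (1000 nM) and fluorescently labeled tetrapeptide (100 nM). Polarization and fluorescence read on a plate reader. IC50 values obtained by non-linear least square fitting.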
Target sequence in this assay (P38398 whole entry): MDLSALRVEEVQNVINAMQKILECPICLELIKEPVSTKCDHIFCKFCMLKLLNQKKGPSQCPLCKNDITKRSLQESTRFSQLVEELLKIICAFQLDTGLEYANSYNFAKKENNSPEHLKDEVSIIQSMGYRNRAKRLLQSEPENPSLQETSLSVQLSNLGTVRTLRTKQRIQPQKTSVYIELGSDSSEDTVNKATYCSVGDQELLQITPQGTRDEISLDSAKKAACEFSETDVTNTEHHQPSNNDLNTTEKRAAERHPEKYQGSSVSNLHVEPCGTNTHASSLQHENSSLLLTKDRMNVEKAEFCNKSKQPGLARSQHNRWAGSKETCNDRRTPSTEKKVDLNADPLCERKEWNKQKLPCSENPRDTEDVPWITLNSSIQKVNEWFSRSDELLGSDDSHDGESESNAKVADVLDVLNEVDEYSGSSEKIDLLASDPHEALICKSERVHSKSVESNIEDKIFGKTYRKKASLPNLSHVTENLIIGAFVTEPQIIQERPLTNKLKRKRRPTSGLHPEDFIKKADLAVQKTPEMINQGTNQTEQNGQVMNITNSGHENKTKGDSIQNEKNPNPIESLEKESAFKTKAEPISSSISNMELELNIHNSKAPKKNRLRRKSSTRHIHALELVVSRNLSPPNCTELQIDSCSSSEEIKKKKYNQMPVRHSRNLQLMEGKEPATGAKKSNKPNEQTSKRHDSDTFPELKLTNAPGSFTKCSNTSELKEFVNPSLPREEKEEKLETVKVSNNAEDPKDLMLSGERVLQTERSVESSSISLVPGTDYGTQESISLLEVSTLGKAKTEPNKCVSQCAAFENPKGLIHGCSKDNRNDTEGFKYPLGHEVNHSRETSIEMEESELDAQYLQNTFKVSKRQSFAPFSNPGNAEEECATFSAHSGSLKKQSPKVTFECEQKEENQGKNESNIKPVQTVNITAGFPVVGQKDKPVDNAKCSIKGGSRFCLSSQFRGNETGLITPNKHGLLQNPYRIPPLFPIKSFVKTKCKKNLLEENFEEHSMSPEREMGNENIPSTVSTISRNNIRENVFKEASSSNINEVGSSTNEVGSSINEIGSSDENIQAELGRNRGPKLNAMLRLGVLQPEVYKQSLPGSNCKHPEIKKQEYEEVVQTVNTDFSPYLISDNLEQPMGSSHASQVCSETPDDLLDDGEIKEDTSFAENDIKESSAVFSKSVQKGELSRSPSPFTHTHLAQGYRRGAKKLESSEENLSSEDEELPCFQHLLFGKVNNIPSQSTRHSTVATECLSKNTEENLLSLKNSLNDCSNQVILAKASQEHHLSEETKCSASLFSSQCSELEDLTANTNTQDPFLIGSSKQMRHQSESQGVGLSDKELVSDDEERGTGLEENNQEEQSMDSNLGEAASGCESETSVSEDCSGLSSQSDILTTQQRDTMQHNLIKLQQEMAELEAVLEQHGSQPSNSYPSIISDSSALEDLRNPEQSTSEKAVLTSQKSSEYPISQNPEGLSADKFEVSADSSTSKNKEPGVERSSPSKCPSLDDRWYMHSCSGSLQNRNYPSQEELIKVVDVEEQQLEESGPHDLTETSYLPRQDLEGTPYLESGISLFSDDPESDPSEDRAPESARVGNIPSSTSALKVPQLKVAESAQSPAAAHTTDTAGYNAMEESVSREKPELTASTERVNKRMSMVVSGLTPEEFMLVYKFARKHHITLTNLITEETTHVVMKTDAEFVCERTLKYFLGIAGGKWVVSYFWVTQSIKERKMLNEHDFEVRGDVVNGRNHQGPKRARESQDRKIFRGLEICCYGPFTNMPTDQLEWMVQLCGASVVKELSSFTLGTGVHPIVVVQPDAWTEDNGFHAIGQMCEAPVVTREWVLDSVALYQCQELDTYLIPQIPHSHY

| Compound | Activity [1] | Kd [1] [nM] | other results |
| --- | --- | --- | --- |
| CC(=O)N[C@@H](COP(=O)(O)O)C(=O)N1CCC[C@H]1C(=O)N[C@H](C(=O)N[C@@H](Cc1ccccc1)C(N)=O)C(C)C (Ac-[pS]PVF-NH2) | Active | – | – |
| CC[C@H](C)[C@H](N)C(=O)N[C@@H](CO)C(=O)N[C@@H](CCCNC(=N)N)C(=O)N[C@@H](CO)C(=O)N[C@H](C(=O)N[C@@H](COP(=O)(O)O)C(=O)N1CCC[C@H]1C(=O)N[C@H](C(=O)N[C@@H](Cc1ccccc1)C(=O)N[C@@H](CC(N)=O)C(=O)N[C@@H](CCCCN)C(=O)N[C@@H](CCC(N)=O)C(=O)N[C@H](C(=O)O)[C@@H](C)O)[C@@H](C)O)[C@@H](C)O | – | 410 | – |
| CC(=O)N[C@@H](CO)C(=O)N[C@@H](CCCNC(=N)N)C(=O)N[C@@H](CO)C(=O)N[C@H](C(=O)N[C@@H](COP(=O)(O)O)C(=O)N1CCC[C@H]1C(=O)N[C@H](C(=O)N[C@@H](Cc1ccccc1)C(=O)N[C@@H](CC(N)=O)C(=O)N[C@@H](CCCCN)C(N)=O)[C@@H](C)O)[C@@H](C)O | – | 440 | – |
| CC(=O)N[C@@H](COP(=O)(O)O)C(=O)N1CCC[C@H]1C(=O)N[C@H](C(=O)N[C@@H](Cc1ccccc1)C(N)=O)[C@@H](C)O (Ac-[pS]PTF-NH2) | Active | – | – |
| CC(=O)N[C@@H](COP(=O)(O)O)C(=O)N1CCC[C@H]1C(=O)N[C@H](C(=O)N[C@@H](Cc1ccccc1)C(=O)O)C(C)C (Ac-[pS]PVF-OH) | Active | – | – |
| CC(=O)N[C@@H](CCC(=O)O)C(=O)N1CCC[C@H]1C(=O)N[C@H](C(=O)N[C@@H](Cc1ccccc1)C(N)=O)[C@@H](C)O (Ac-EPTF-NH2) | – | – | IC50 [2]: > 250 µM |
